Source: ChEMBL document CHEMBL3808312, “Bioactive Constituents of Glycyrrhiza uralensis (Licorice): Discovery of the Effective Components of a Traditional Herbal Medicine” (J Nat Prod, 2016)

Key:
Influenza A virus [1] = test: Antiviral activity against Influenza A virus A/WSN/33(H1N1) infected in MDCK cells at 100 uM preincubated with virus for 15 mins followed by cells addition measured at 36 hrs post infection; assay type: functional, A/WSN/1933(H1N1)
In short: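 MDCK canine kidney cells grown in DMEM and infected with influenza A/WSN/33 (H1N1). Compounds screened at 100 μM. Oseltamivir phosphate served as the positive control.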

Influenza A virus [2] = test: Antiviral activity against Influenza A virus A/WSN/33(H1N1) infected in dog MDCK cells preincubated with virus for 15 mins followed by cells addition measured at 36 hrs post infection; assay type: functional, organism-based; conditions: A/WSN/1933(H1N1)

Structure (SMILES)	Activity (Influenza A virus [1])	IC50 (Influenza A virus [2])	inhibition at 100 µM (Influenza A virus [1]; Influenza A virus, A/WSN/1933(H1N1), MDCK)
CC1(C)[C@@H](O[C@@H]2O[C@H](C(=O)O)[C@@H](O)[C@H](O)[C@H]2O[C@@H]2O[C@H](C(=O)O)[C@@H](O)[C@H](O)[C@H]2O)CC[C@]2(C)[C@H]3C=CC4=C5C[C@@](C)(C(=O)O)CC[C@]5(C)CC[C@@]4(C)[C@]3(C)CC[C@@H]12	47%	39.6 µM	–
C[C@@H]1O[C@@H](O[C@H]2[C@H](O[C@@H]3[C@@H](O[C@@H]4CC[C@]5(C)[C@H](CC[C@@]6(C)[C@H]5C(=O)C=C5[C@@H]7C[C@]8(C)C[C@@H](COC8=O)[C@@]7(C)CC[C@@]56C)C4(C)C)O[C@@H](C(=O)O)[C@H](O)[C@H]3O)O[C@H](C(=O)O)[C@@H](O)[C@@H]2O)[C@H](O)[C@H](O)[C@H]1O	47%	39.6 µM	–
CC(=O)O[C@@H]1C[C@](C)(C(=O)O)C[C@@H]2C3=CC(=O)[C@@H]4[C@@]5(C)CC[C@H](O[C@@H]6O[C@H](C(=O)O)[C@@H](O)[C@H](O)[C@H]6O[C@@H]6O[C@H](C(=O)O)[C@@H](O)[C@H](O)[C@H]6O)[C@](C)(CO)[C@@H]5CC[C@@]4(C)[C@]3(C)CC[C@]21C	47%	39.6 µM	–
C[C@]1(C(=O)O)CC[C@]2(C)CC[C@]3(C)C(=CC[C@@H]4[C@@]5(C)CC[C@H](O[C@@H]6O[C@H](C(=O)O)[C@@H](O)[C@H](O)[C@H]6O[C@@H]6O[C@H](C(=O)O)[C@@H](O)[C@H](O)[C@H]6O)[C@](C)(CO)[C@@H]5CC[C@]43C)[C@H]2C1	47%	39.6 µM	–
CC(=O)O[C@H]1C[C@@](C)(C(=O)O)C[C@H]2C3=CC(=O)[C@H]4[C@]5(C)CC[C@@H](O[C@@H]6O[C@H](C(=O)O)[C@@H](O)[C@H](O)[C@H]6O[C@H]6O[C@@H](CO)[C@H](O)[C@@H](O)[C@@H]6O[C@H]6O[C@H](C)[C@@H](O)[C@H](O)[C@@H]6O)C(C)(C)[C@H]5CC[C@]4(C)[C@@]3(C)CC[C@]12C	47%	39.6 µM	–
CC(=O)O[C@@H]1C[C@](C)(C(=O)O)C[C@@H]2C3=CC(=O)[C@@H]4[C@@]5(C)CC[C@H](O[C@H]6O[C@@H](C(=O)O)[C@H](O)[C@@H](O)[C@@H]6O[C@H]6O[C@@H](C(=O)O)[C@H](O)[C@@H](O)[C@@H]6O)C(C)(C)[C@@H]5CC[C@@]4(C)[C@]3(C)CC[C@]21C	47%	39.6 µM	–
CC(=O)O[C@@H]1C[C@](C)(C(=O)O)C[C@@H]2C3=CC(=O)[C@@H]4[C@@]5(C)CC[C@H](O[C@@H]6O[C@H](C(=O)O)[C@@H](O)[C@H](O)[C@H]6O[C@@H]6O[C@H](C(=O)O)[C@H](O)[C@H](O)[C@H]6O)C(C)(C)[C@@H]5CC[C@@]4(C)[C@]3(C)CC[C@]21C	47%	39.6 µM	–
CC1(C)[C@@H](O[C@@H]2O[C@H](C(=O)O)[C@@H](O)[C@H](O)[C@H]2O)CC[C@]2(C)[C@H]3C(=O)C=C4[C@H]5C[C@@](C)(C(=O)O)CC[C@]5(C)CC[C@@]4(C)[C@]3(C)CC[C@@H]12	47%	39.6 µM	–
C[C@]1(C(=O)O)CC[C@@]2(C)CC[C@@]3(C)C(=CC(=O)[C@H]4[C@]5(C)CC[C@@H](O[C@H]6O[C@@H](C(=O)O)[C@H](O)[C@@H](O)[C@@H]6O[C@H]6O[C@@H](C(=O)O)[C@H](O)[C@@H](O)[C@@H]6O)[C@@](C)(CO)[C@H]5CC[C@@]43C)[C@@H]2C1	47%	39.6 µM	–
CC(C)(O)CCc1c(O)cc2occ(-c3ccc(O)c(O)c3)c(=O)c2c1O	>30%	–	–
CC1(C)[C@H]2CC[C@@]3(C)[C@@H](C(=O)C=C4[C@@H]5C[C@]6(C)C[C@@H](COC6=O)[C@@]5(C)CC[C@@]43C)[C@]2(C)CC[C@H]1O[C@@H]1O[C@H](C(=O)O)[C@@H](O)[C@H](O)[C@H]1O[C@@H]1O[C@H](C(=O)O)[C@@H](O)[C@H](O)[C@H]1O	47%	39.6 µM	–
CC1(C)[C@@H](O[C@@H]2O[C@H](C(=O)O)[C@@H](O)[C@H](O)[C@H]2O[C@@H]2O[C@H](C(=O)O)[C@@H](O)[C@H](O)[C@H]2O)CC[C@]2(C)C3=CC=C4[C@H]5C[C@@](C)(C(=O)O)CC[C@]5(C)CC[C@@]4(C)[C@]3(C)CC[C@@H]12	47%	39.6 µM	–
C[C@@]1(C(=O)O)CC[C@@]2(C)CC[C@@]3(C)C(=CC(=O)[C@H]4[C@]5(C)CC[C@@H](O[C@H]6O[C@@H](C(=O)O)[C@H](O)[C@@H](O)[C@@H]6O[C@H]6O[C@@H](C(=O)O)[C@@H](O)[C@@H](O)[C@@H]6O)[C@@](C)(CO)[C@H]5CC[C@@]43C)[C@@H]2C1	47%	39.6 µM	–
CC(=O)O[C@H]1C[C@@](C)(C(=O)O)C[C@H]2C3=CC(=O)[C@H]4[C@]5(C)CC[C@@H](O[C@@H]6O[C@H](C(=O)O)[C@@H](O)[C@H](O)[C@H]6O[C@H]6O[C@@H](C(=O)O)[C@H](O)[C@@H](O)[C@@H]6O[C@H]6O[C@H](C)[C@@H](O)[C@H](O)[C@@H]6O)C(C)(C)[C@H]5CC[C@]4(C)[C@@]3(C)CC[C@]12C	47%	39.6 µM	–
CC(=O)O[C@H]1C[C@@](C)(C(=O)O)C[C@H]2C3=CC(=O)[C@H]4[C@]5(C)CC[C@@H](O[C@@H]6O[C@H](C(=O)O)[C@H](O)[C@H](O)[C@H]6O[C@H]6O[C@@H](CO)[C@H](O)[C@@H](O)[C@@H]6O[C@H]6O[C@H](C)[C@@H](O)[C@H](O)[C@@H]6O)C(C)(C)[C@H]5CC[C@]4(C)[C@@]3(C)CC[C@]12C	47%	39.6 µM	–
C[C@]1(C(=O)O)CC[C@]2(C)CC[C@]3(C)C(=CC(=O)[C@@H]4[C@@]5(C)CC[C@H](O[C@@H]6O[C@H](C(=O)O)[C@@H](O)[C@H](O)[C@H]6O[C@@H]6O[C@H](C(=O)O)[C@@H](O)[C@H](O)[C@H]6O)[C@](C)(CO)[C@@H]5CC[C@]43C)[C@H]2C1	47%	39.6 µM	–
CC1(C)[C@@H](O[C@H]2O[C@H](C(=O)O)[C@@H](O)[C@H](O)[C@H]2O[C@@H]2O[C@H](C(=O)O)[C@@H](O)[C@H](O)[C@H]2O)CC[C@]2(C)[C@H]3C(=O)C=C4[C@@H]5C[C@@](C)(C(=O)O)CC[C@]5(C)CC[C@@]4(C)[C@]3(C)CC[C@@H]12 [GLYCYRRHIZIN]	47%	39.6 µM	–
CC1(C)[C@@H](O[C@@H]2O[C@H](C(=O)O)[C@@H](O)[C@H](O)[C@H]2O[C@@H]2O[C@H](C(=O)O)[C@@H](O)[C@H](O)[C@H]2O)CC[C@]2(C)[C@H]3C(=O)C=C4[C@H]5C[C@](C)(C(=O)O)CC[C@]5(C)CC[C@@]4(C)[C@]3(C)CC[C@@H]12	47%	39.6 µM	–
C[C@@H]1[C@@H](O[C@@H]2O[C@H](C(=O)O)[C@@H](O)[C@H](O)[C@H]2O[C@@H]2O[C@H](C(=O)O)[C@@H](O)[C@H](O)[C@H]2O)CC[C@]2(C)[C@H]3CC=C4[C@H]5C[C@@](C)(C(=O)O)CC[C@]5(C)CC[C@@]4(C)[C@]3(C)CC[C@@H]12	47%	39.6 µM	–
CCOC(=O)C1=C[C@@H](OC(CC)CC)[C@H](NC(C)=O)[C@@H](N)C1 [OSELTAMIVIR PHOSPHATE]	–	45.6 µM	–
CC1(C)[C@H]2CC[C@@]3(C)[C@@H](C(=O)C=C4[C@@H]5C[C@]6(C)C[C@@H](COC6=O)[C@@]5(C)CC[C@@]43C)[C@]2(C)CC[C@H]1O[C@H]1O[C@@H](C(=O)O)[C@H](O)[C@@H](O)[C@@H]1O[C@@H]1O[C@H](C(=O)O)[C@H](O)[C@H](O)[C@H]1O	47%	39.6 µM	–
CC1(C)[C@@H](O[C@@H]2O[C@H](C(=O)O)[C@@H](O)[C@H](O[C@@H]3O[C@H](C(=O)O)[C@@H](O)[C@H](O)[C@H]3O)[C@H]2O)CC[C@]2(C)[C@H]3C(=O)C=C4[C@H]5C[C@@](C)(C(=O)O)CC[C@]5(C)CC[C@@]4(C)[C@]3(C)CC[C@@H]12	47%	39.6 µM	–
CC(=O)O[C@H]1C[C@@](C)(C(=O)O)C[C@H]2C3=CC(=O)[C@H]4[C@]5(C)CC[C@@H](O[C@@H]6O[C@H](C(=O)O)[C@@H](O)[C@H](O)[C@H]6O[C@H]6OC[C@H](O)[C@@H](O)[C@@H]6O[C@H]6O[C@H](C)[C@@H](O)[C@H](O)[C@@H]6O)C(C)(C)[C@H]5CC[C@]4(C)[C@@]3(C)CC[C@]12C	47%	39.6 µM	–
CC(=O)O[C@H]1C[C@@](C)(C(=O)O)C[C@H]2C3=CC(=O)[C@H]4[C@]5(C)CC[C@@H](O[C@@H]6O[C@H](C(=O)O)[C@@H](O)[C@H](O)[C@H]6O[C@@H]6O[C@H](CO)[C@H](O)[C@H](O)[C@H]6O)C(C)(C)[C@H]5CC[C@]4(C)[C@@]3(C)CC[C@]12C	47%	39.6 µM	–
CC(C)=CCc1c(O)cc(O)c2c(=O)c(-c3ccc(O)c(O)c3)coc12 [GANCAONIN L]	–	–	> 30%
CC1(C)[C@@H](O[C@@H]2O[C@H](C(=O)O)[C@@H](O)[C@H](O)[C@H]2O[C@@H]2O[C@H](C(=O)O)[C@@H](O)[C@H](O)[C@H]2O)CC[C@]2(C)[C@H]3C(=O)C=C4[C@H]5C[C@@](C)(C=O)CC[C@]5(C)CC[C@@]4(C)[C@]3(C)CC[C@@H]12	47%	39.6 µM	–
CC1(C)[C@@H](O[C@@H]2O[C@H](C(=O)O)[C@@H](O)[C@H](O)[C@H]2O[C@@H]2O[C@H](C(=O)O)[C@@H](O)[C@H](O)[C@H]2O)CC[C@]2(C)[C@H]3C(=O)C=C4[C@H]5C[C@@](C)(CO)C[C@@H](O)[C@]5(C)CC[C@@]4(C)[C@]3(C)CC[C@@H]12	47%	39.6 µM	–
